Screening results from PubChem BioAssay.
TRPC4 agonist: opens the mouse TRPC4 cation channel. Q9QUQ5. HEK293 TRPC4beta/mu-opioid, Fluo4 calcium fluorescence; stronger effect = higher value. B-score at 10 µM. hit rate 0.49% among 310,000;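 active = B-score above 5 SD of library B-scores, and initial fluorescence ratio not above library mean plus 5 SD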;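 note: positive B-score marks a calcium rise read as TRPC4 activation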
Target sequence (Q9QUQ5 whole entry, looked up): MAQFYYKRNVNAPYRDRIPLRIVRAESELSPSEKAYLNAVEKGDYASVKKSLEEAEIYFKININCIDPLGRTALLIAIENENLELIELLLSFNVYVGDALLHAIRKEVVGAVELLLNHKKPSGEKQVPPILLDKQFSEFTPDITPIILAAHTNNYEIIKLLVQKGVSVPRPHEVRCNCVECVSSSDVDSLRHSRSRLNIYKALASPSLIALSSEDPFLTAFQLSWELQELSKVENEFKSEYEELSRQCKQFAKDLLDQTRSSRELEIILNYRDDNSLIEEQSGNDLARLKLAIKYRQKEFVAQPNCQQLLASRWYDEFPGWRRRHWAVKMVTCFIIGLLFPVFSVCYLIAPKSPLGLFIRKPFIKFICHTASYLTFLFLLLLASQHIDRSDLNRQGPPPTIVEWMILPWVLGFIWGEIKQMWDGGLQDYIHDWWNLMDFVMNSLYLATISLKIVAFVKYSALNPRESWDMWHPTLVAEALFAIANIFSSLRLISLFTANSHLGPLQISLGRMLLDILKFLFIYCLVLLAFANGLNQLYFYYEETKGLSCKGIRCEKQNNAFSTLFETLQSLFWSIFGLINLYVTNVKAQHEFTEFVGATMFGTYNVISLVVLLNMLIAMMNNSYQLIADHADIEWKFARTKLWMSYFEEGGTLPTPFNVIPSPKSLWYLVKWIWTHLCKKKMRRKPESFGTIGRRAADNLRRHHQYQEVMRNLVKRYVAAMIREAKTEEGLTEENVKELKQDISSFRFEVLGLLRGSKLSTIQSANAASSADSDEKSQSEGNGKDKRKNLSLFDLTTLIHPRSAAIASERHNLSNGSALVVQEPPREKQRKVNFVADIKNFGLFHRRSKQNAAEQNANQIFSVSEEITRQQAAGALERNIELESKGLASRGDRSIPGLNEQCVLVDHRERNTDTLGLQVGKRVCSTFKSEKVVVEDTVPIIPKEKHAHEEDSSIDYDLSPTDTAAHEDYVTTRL
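Assay system: HEK293 cells stably co-expressing mouse TRPC4beta and mu-opioid receptor / Timing: Fluo4 dye loading 45 min at room temperature, 110 s recording / Signal: Fluo4 calcium-sensitive dye fluorescence, kinetic, 1 Hz baseline / Read-out: integrated baseline-normalised fluorescence ratio, converted to per-well B score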
TRPC4 potent: allosteric potentiators of mouse TRPC4 channel. Q9QUQ5. HEK293 TRPC4beta/mu-opioid, DAMGO EC20, Fluo-4 Ca2+ flux; stronger effect = higher value. B-score at 10 µM. hit rate 0.42% among 310,000. AID 2227;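 active = B-score of calcium response area above 5 SD of library B-scores, with initial fluorescence ratio within 5 SD of library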;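 note: B-score of integrated fluorescence ratio over time as area under calcium response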
TRPC6 act: mouse TRPC6 channel activation. Q61143. HEK293-TRPC6 membrane potential dye fluorescence; stronger effect = higher value. hit rate 0.13% among 310,000. B-score at 10 µM. AID 2550;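 active = B-score of the integrated fluorescence ratio above library mean plus 3 SD, and starting fluorescence ratio within library mean plus 5 SD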;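 note: higher score means more depolarization so channel activation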
TRPC4 block: inhibitors of mouse TRPC4 channel | B-score at 10 µM | AID 2247 | hit rate 0.39% among 300,000 | HEK293 TRPC4beta/mu-opioid, DAMGO-evoked Fluo4 calcium flux; stronger effect = lower value;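 active = B-score over 3 SD under the library average, no early fluorescence shift, positive overall ratio signal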
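Material: HEK293 cells with stable TRPC4beta plus mu-opioid receptor expression / Probe or stimulus: DAMGO in two steps, submaximal then maximal / Compound: single concentration per test compound / Technique: kinetic Fluo4 fluorescence imaging of calcium influx / Read-out: per-well B score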
TRPC6 inhibitor: mouse TRPC6 channel inhibition | Q61143 | HEK293-TRPC6, membrane potential dye, ACh-evoked depolarization; stronger effect = lower value | AID 2553 | hit rate 1.1% among 310,000 | B-score at 10 µM;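 active = B-score under library mean minus 3 SD, initial fluorescence not abnormally high, positive integrated signal ratio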;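 note: B-score derived from integrated fluorescence ratio over the kinetic read; more negative B-score means stronger inhibition of depolarization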
An asterisk follows results filed as active; i = inactive. Hits are enriched below; roughly 2.3% of the tested compounds scored in any of these assays.

SMILES	TRPC4 agonist	TRPC4 potent	TRPC6 act	TRPC4 block	TRPC6 inhibitor
CC1=C(C(=O)OCC2CCCO2)C(c2ccc(F)cc2)NC(=O)N1 (stereo not given)	i	i	i	i	i
N#Cc1c(-c2cccs2)nc(SCc2ccc(Cl)cc2)[nH]c1=O	i	15*	i	-7*	i
COc1ccc(/C=C2\SC(=S)N(C(Cc3ccccc3)C(=O)O)C2=O)cc1 (stereo not given)	i	i	i	-8*	i
COC(=O)c1sccc1NC(=S)N1CCN(c2cc(C)ccc2C)CC1	i	i	i	i	i
Cc1ccc(-c2cnc(NCc3cc4c(cc3[N+](=O)[O-])OCO4)n2C)cc1C	i	i	i	i	i
N#Cc1ccc(COC(=O)c2cnc3ccccc3n2)cc1	i	i	i	i	i
NCCC(=O)N1c2ccccc2Sc2ccccc21	i	i	i	i	i
O=C(N/N=C/c1ccc([N+](=O)[O-])s1)c1ccccc1Br	i	i	i	i	i
COc1ccc(CN2C(=O)c3cccnc3C2=O)cc1S(=O)(=O)N1CCOc2ccc(C)cc21	i	i	i	i	i
COc1ccc(C(O)(C2CCCCC2)C(CN2CCOCC2)c2ccccc2)cc1 (stereo not given)	i	14*	i	i	i
CN(C)CCOc1ccc2ccccc2c1	i	16*	i	i	i
CCCCn1c(NCc2ccccc2O)nc2ccccc21	i	i	i	i	i
O=C(c1cc2c(s1)-c1ccccc1S(=O)(=O)C2)N1CCN(Cc2ccccc2)CC1	i	10*	i	i	i
Cc1ccc(S(=O)(=O)c2ccc(Oc3cccc(C)c3)cc2)cc1	i	i	i	i	i
O=c1c2cc(Cl)ccc2nc(-c2ccc(Cl)c(Cl)c2)n1O	237*	i	i	i	i
CN(C(=O)COC(=O)/C=C/c1ccc(F)cc1)c1c(N)n(Cc2ccccc2)c(=O)[nH]c1=O	i	i	i	i	i
CCCn1c(N2CCN(C(=O)Nc3ccccc3)CC2)nc2ccccc21	i	i	i	i	i
CC1CN(C(=S)NC2CCCC2)CC(C)O1 (stereo not given)	i	i	i	i	i
COc1cccc(N(C(=O)c2snc(C(N)=O)c2N)C(C(=O)NCC2CCCO2)c2ccc3ncccc3c2)c1 (stereo not given)	i	i	i	-6*	i
CCn1c(=O)c(C(=O)NNC(=O)c2ccccc2Cl)c(O)c2ccccc21	51*	i	i	i	i
COCCCNCCCCOc1c(Cl)cc(C)cc1Br	i	i	i	i	i
O=C(COc1ccc(S(=O)(=O)N2CCCCC2)cc1Cl)N1CCOCC1	i	i	i	i	i
COc1ccc(NC(=O)NC23CC4(C)CC(C)(CC(C)(C4)C2)C3)cc1	i	i	i	i	i
O=C(OCC(=O)N1CCN(C(=O)c2ccco2)CC1)c1cc(-c2ccc(Cl)c(Cl)c2Cl)nc2ccccc12	i	i	i	i	i
CN(C)S(=O)(=O)c1cccc(COC(=O)c2ccc(Cl)cc2O)c1	i	17*	i	i	i
SMILES	TRPC4 agonist	TRPC4 potent	TRPC6 act	TRPC4 block	TRPC6 inhibitor
COC(=O)C(=CC(=CN(C)C)C=C(C(=O)OC)C(=O)OC)C(=O)OC	i	i	i	i	i
Cc1ccc(C)c(-n2cc(CNC(C)Cn3cncn3)c(-c3ccccc3)n2)c1 (stereo not given)	66*	i	i	i	i
Cc1ccc(S(=O)(=O)CCC(=O)Nc2ccccc2Br)cc1	i	i	i	i	i
COc1ccc(CNCCc2ccc([N+](=O)[O-])cc2)c(OC)c1OC	81*	i	i	i	i
COc1ccc(OC)c(Nc2c3c(nc4ccccc24)CCC3)c1	i	i	i	-5*	i
CSc1nc(N2CCOCC2)c2c3c(sc2n1)CCCC3	i	i	i	-6*	i
COc1ccc(-c2csc(N(CCCN(C)C)C(=O)c3ccc(Br)cc3)n2)cc1	i	i	i	i	i
O=C(CCNC(=O)Cn1ccc2ccccc2c1=O)NCCc1ccc(Cl)cc1	i	i	i	i	i
NS(=O)(=O)c1ccc(NCc2ccccc2OCc2ccc(F)cc2)cc1	i	i	i	i	i
CC1Cc2ccccc2N1C(=O)CN1CCC(n2nnc3cc(C(F)(F)F)ccc32)CC1 (stereo not given)	i	i	i	i	i
COc1ccc(OCC(=O)N2N=C(C(F)F)CC2(O)C(F)F)cc1 (stereo not given)	i	i	i	i	i
CCOC(=O)C(=NC1CCS(=O)(=O)C1)NNc1ccccc1Cl (stereo not given)	i	47*	i	i	i
CCCN(CCC)CCCNC(=O)c1cc2c(=O)n(CC)c3ccccc3c2s1	50*	i	i	i	i
O=C(C[n+]1ccc(C(=O)NCCCO)cc1)c1cccc(Br)c1	i	i	i	i	i
C=CCn1c(CCc2cc(C(C)(C)C)c(O)c(C(C)(C)C)c2)n[nH]c1=S	i	i	i	i	i
COc1ccc(CN2CCNC(=O)C2CC(=O)NCc2cc(C)n(C)n2)c(F)c1 (stereo not given)	i	i	i	i	i
O=S(=O)(c1cc(Cl)c(Cl)cc1Cl)N1CCN2CCCC2C1 (stereo not given)	67*	i	i	i	i
Cc1cccc(NC(=O)CNC(=O)CN2C(=O)NC3(CCCCC3C)C2=O)c1C (stereo not given)	i	17*	i	i	i
CN(C)C(CNC(=O)c1ccccc1OCc1ccc(Cl)cc1)c1ccco1 (stereo not given)	i	i	i	-7*	i
O=C(NNC(=S)NC(=O)C12CC3CC(CC(C3)C1)C2)c1ccncc1	169*	i	i	i	i
Cc1ccc2occ(/C=N/NC(=O)[C@@H](N)Cc3ccccc3)c(=O)c2c1	i	12*	i	i	i
Cc1cc(C)nc(NC(N)=NC2CCCCC2)n1	i	i	i	-9*	i
O=[N+]([O-])c1cccc(-c2ccc(CN3CCCCC3)o2)c1	i	13*	i	i	i
Cc1cc(-c2ccccc2)nc(N2CCN(c3ccccn3)CC2)n1	i	i	i	i	i
CN(C)CCC(O)(c1ccccc1)c1ccccc1	i	i	i	i	i
COc1ccccc1N1CCN(C2CCCCC2NS(=O)(=O)c2ccc(Cl)cc2)CC1 (stereo not given)	i	i	i	i	i
N#Cc1ncc(-c2ccc3c(c2)OCCOCCOCCOCCO3)nc1C#N	i	i	i	i	i
CN1/C(=C\C=O)C(C)(C)c2ccccc21	i	i	i	i	i
O=C(Nc1cccc(Oc2ccc3c(c2)C(=O)NC3=O)c1)c1cccs1	i	i	i	i	i
